Results as given in ChEMBL document CHEMBL4043283, “Discovery and Preclinical Development of IIIM-290, an Orally Active Potent Cyclin-Dependent Kinase Inhibitor” (J Med Chem, 2018).
≈ marks a conversion by molar mass, not a printed value. Calls of active or inactive are those of the source. No cut-off for these calls is given here.

How the values were obtained:
[1] = Half life in mouse liver microsomes at 100 uM after 30 mins by LC-MS/MS analysis; assay type: ADME, microsome
Outline: (§1)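 Parent loss followed over time to give half-life, with NADPH as cofactor for microsomal phase I metabolism.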

[2] = Protein binding in rat plasma at 3 uM after 5 hrs by equilibrium dialysis method; assay type: ADME, cell-free; settings: read-out: PPB (converted)
[3] = Tmax in BALB/c mouse at 30 mg/kg, po by LC-MS/MS analysis; assay type: ADME, organism-based; settings: in vivo
[4] = system: Kidney; test: Drug uptake in BALB/c mouse kidney at 30 mg/kg, po after 8 hrs; assay type: ADME, organism-based; settings: in vivo
[5] = Chemical stability of compound in SIF at pH 6.8 assessed as parent compound remaining after 8 hrs by HPLC method; assay type: physicochemical; settings: read-out: Stability
[6] = AUC (0 to t) in BALB/c mouse at 10 mg/kg, po by LC-MS/MS analysis; assay type: ADME, organism-based; settings: in vivo
[7] = system: OVCAR-5; test: Growth inhibition of human OVCAR5 cells after 48 hrs by MTT assay; assay type: functional; settings: OVCAR-5, 48 h
Outline: (§2)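 Cancer cell lines sourced from the National Cancer Institute (USA). Cells kept in appropriate growth medium at 37 °C, 95% humidity, 5% CO2. Antiproliferation read by tetrazolium (MTT) assay. GI50 values were determined only for compounds selected after an initial single-concentration screen.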

[8] = Thermodynamic equilibrium solubility of compound in water after 5 hrs by shake flask method; assay type: physicochemical; settings: read-out: Therm_solubility
[9] = Growth inhibition of human FR2 cells after 48 hrs by MTT assay; assay type: cell-based
Outline: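 fR2 is a normal epithelial line of ECACC type. Cells were grown in appropriate medium at 37 °C, 95% humidity, 5% CO2. Antiproliferative effect measured by MTT assay, with GI50 values derived from concentration-response testing.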

[10] = Ratio of Cmax in BALB/c mouse at 30 mg/kg, po to GI50 for human HL60 cells
[11] = molecular target: Receptor tyrosine-protein kinase erbB-3 (Homo sapiens) (UniProt P21860); test: Inhibition of partial length wild type human ERBB3 expressed in mammalian expression system at 0.5 uM by KINOMEscan method relative to control
Outline: (§3)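 Competition binding screen (KINOMEscan) at 0.5 μM; primary binding read out as % of control, lower values indicating stronger interaction.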

[12] = system: Liver; test: Intrinsic clearance in dog liver S9 fraction assessed per mg of protein preincubated for 5 mins followed by NADPH addition measured after 30 mins by LC-MS/MS analysis; assay type: ADME, tissue-based, Canis lupus familiaris; settings: s9, 0.5 h
Outline: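 Intrinsic clearance obtained from substrate disappearance over time, reported per mg protein (microsomes, S9) or per 10^6 cells (hepatocytes).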

[13] = system: MCF7; test: Growth inhibition of human MCF7 cells after 48 hrs by MTT assay; assay type: functional; settings: MCF7, 48 h; outline: as §2
[14] = Half life in human hepatocytes at 3 uM after 180 mins by LC-MS/MS analysis; assay type: ADME, cell-based, Hepatocyte
[15] = system: Mus musculus; test: Toxicity in CD1 nude mouse xenografted with human MOLT4 cells assessed as mortality at 50 mg/kg, po qd administered on day 10 to 25 post tumor inoculation; assay type: organism-based; settings: in vivo
[16] = system: Ehrlich; test: Antitumor activity against Swiss mouse EAC allografted in Swiss albino mouse assessed as tumor growth inhibition at 70 mg/kg, po administered for 9 day measured on day 13 relative to control; assay type: functional; settings: read-out: TGI
[17] = system: MIA PaCa-2; test: Induction of apoptosis in human MIAPaCa2 cells assessed as chromatin condensation in nuclei after 24 hrs by scanning electron microscopy; assay type: functional, cell-based
Outline: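 Cells exposed to different compound concentrations for 24 h on coverslips, fixed in 2.5% glutaraldehyde in 0.1 M phosphate buffer pH 7.2 (4 °C, 24 h), postfixed in 1% OsO4 4 h, ethanol-dehydrated, critical-point dried with HMDS, gold-coated, imaged at 20 kV.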

[18] = system: Caco-2; test: Growth inhibition of human Caco2 cells after 48 hrs by MTT assay; assay type: functional; settings: Caco-2, 48 h; outline: as §2
[19] = molecular target: Voltage-gated inwardly rectifying potassium channel KCNH2 (Homo sapiens, UniProt Q12809); test: Inhibition of [3H]-astemizole binding to human ERG expressed in HEK293 cell membranes by scintillation counting method
[20] = system: MDA-MB-231; test: Growth inhibition of human MDA-MB-231 cells after 48 hrs by MTT assay; assay type: functional; settings: MDA-MB-231, 48 h; outline: as §2
[21] = system: MIA PaCa-2; test: Cell cycle arrest in human MIAPaCa2 cells assessed as accumulation at S phase at 1.5 uM after 24 hrs by propidium iodide staining-based flow cytometric method (reference value: 33%); assay type: functional
[22] = molecular target: Tyrosine-protein kinase Blk (Homo sapiens) (UniProt P51451); test: Inhibition of partial length wild type human BLK expressed in bacterial expression system at 0.5 uM by KINOMEscan method relative to control; outline: as §3
[23] = system: A-431; test: Growth inhibition of human A431 cells after 48 hrs by MTT assay; assay type: functional; settings: A-431, 48 h; outline: as §2
[24] = Intrinsic clearance in mouse hepatocytes assessed per million cells at 3 uM after 180 mins by LC-MS/MS analysis; assay type: ADME, cell-based, Hepatocyte; settings: read-out: CLH
[25] = molecular target: Cytochrome P450 2D6 (Homo sapiens, UniProt P10635); test: Inhibition of human CYP2D6 using fluorogenic substrate preincubated with co-factor for 10 mins followed by enzyme-substrate addition by fluorometric method; assay type: ADME
Outline: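 Cofactor plus test item or vehicle, in triplicate, preincubated 10 min at 37 °C; prewarmed enzyme–substrate mix added and incubated at 37 °C with shaking. Quench: acetonitrile (CYP2C19, CYP3A4) or 0.25 M Tris in 60% methanol (CYP2C9, CYP2D6). Metabolite fluorescence read; % inhibition computed against enzyme controls and enzyme-free blanks.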

[26] = system: alpha-1 acid glycoprotein; test: Binding affinity to alpha-1 acid glycoprotein (unknown origin); assay type: ADME; settings: human, read-out: PB (converted)
[27] = molecular target: CDK1/Cyclin A (Homo sapiens, UniProt P06493); test: Inhibition of CDK1/cyclin A (unknown origin) after 30 mins in presence of [33P]-gamma-ATP by filter binding assay; assay type: protein-complex assay
[28] = system: HCT-116; test: Antitumor activity against human HCT116 cells xenografted in CD1 nude mouse assessed as tumor growth inhibition at 50 mg/kg, po qd administered on day 10 to 25 post tumor inoculation relative to control; assay type: functional; settings: HCT-116, po, 240 h, read-out: TGI
[29] = system: Salmonella typhimurium; test: Mutagenicity in Salmonella typhimurium TA98 at 50 ug/plate in absence of liver S9 fraction by Ames test; assay type: toxicity; settings: salmonella enterica subsp. enterica serovar typhimurium
[30] = molecular target: CDK2/Cyclin A2 (Homo sapiens) (UniProt P24941+P20248); test: Inhibition of CDK2/cyclin A (unknown origin) at 0.5 uM using histone H1 as substrate after 30 mins in presence of [33P]-gamma-ATP by filter binding assay relative to control; assay type: protein-complex assay
[31] = Cmax in BALB/c mouse at 3 mg/kg, po by LC-MS/MS analysis; assay type: ADME, organism-based; design: dose 3 mg/kg, route oral; settings: in vivo
[32] = system: Tyrosine-protein kinase ABL1 (Homo sapiens), P00519 [Q252H]; test: Inhibition of partial length human ABL1 Q252H mutant expressed in mammalian expression system at 0.5 uM by KINOMEscan method relative to control; outline: as §3
[33] = Half life in monkey liver microsomes at 100 uM after 30 mins by LC-MS/MS analysis; assay type: ADME, Macaca mulatta, microsome; settings: rhesus monkey; outline: as §1

Chain of Voltage-gated inwardly rectifying potassium channel KCNH2 (Q12809 whole entry): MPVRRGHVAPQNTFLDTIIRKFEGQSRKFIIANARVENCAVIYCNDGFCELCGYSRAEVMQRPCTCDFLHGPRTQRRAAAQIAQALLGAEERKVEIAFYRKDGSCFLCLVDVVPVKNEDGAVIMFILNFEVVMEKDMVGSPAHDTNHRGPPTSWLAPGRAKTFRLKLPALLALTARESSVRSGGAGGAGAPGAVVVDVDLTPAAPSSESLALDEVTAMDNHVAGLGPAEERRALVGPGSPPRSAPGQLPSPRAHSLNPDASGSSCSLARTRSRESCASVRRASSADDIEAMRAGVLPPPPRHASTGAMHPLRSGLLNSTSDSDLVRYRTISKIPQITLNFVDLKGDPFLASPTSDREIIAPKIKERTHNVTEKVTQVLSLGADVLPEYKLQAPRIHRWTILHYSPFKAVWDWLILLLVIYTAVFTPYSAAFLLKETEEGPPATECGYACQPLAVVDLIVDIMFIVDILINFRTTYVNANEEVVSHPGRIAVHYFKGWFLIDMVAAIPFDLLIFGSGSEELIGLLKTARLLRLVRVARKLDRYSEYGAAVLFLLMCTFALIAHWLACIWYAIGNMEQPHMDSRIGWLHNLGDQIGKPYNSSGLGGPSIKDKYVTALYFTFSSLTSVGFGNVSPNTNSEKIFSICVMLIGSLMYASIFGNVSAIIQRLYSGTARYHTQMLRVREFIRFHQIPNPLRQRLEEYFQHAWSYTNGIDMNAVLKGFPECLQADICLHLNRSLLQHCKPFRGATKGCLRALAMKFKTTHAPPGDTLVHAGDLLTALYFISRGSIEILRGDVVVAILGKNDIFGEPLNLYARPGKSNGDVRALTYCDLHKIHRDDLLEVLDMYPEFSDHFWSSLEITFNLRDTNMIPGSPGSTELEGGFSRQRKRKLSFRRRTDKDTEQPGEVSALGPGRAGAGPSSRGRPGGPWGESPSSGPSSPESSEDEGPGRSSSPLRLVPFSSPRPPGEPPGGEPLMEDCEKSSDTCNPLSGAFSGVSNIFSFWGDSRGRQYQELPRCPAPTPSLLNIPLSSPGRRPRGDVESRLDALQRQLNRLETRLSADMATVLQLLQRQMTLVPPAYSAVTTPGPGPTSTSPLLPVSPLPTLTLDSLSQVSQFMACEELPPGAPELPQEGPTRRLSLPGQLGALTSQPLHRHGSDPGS
Chain of Cytochrome P450 2D6 (P10635 whole entry): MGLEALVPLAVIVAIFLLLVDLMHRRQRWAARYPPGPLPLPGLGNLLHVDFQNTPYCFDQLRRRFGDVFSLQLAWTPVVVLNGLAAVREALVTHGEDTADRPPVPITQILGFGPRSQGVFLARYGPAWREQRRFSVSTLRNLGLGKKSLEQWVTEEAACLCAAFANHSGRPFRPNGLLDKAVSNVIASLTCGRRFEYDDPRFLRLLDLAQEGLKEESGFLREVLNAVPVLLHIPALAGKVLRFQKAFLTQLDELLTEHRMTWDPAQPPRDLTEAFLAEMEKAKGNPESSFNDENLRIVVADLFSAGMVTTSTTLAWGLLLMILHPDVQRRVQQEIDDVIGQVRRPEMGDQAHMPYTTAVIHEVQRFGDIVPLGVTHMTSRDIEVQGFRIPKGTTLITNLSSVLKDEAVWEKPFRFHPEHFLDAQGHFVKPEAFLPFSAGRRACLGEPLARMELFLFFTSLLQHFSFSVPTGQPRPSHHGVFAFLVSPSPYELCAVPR
Chain of CDK1/Cyclin A (P06493 whole entry): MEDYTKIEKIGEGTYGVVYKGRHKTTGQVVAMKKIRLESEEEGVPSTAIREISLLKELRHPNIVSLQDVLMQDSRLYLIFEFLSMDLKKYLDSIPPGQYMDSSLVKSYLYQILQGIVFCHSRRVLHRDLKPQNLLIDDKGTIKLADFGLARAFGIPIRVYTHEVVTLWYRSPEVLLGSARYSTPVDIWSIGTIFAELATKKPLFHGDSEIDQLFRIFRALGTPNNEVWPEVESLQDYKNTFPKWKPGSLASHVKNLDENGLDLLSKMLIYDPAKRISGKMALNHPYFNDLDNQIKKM
Chain of CDK1/Cyclin A (P20248 whole entry, further chain): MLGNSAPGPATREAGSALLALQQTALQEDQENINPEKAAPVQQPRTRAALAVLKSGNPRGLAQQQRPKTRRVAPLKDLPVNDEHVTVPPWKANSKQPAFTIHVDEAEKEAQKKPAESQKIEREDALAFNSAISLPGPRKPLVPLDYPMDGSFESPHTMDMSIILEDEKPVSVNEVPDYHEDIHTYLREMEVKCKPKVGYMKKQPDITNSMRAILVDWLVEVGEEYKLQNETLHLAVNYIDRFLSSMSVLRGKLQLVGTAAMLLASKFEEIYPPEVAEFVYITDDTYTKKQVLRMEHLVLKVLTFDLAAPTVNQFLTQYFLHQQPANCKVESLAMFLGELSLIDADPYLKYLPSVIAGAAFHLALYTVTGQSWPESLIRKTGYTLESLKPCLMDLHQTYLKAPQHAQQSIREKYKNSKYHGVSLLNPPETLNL
Chain of Receptor tyrosine-protein kinase erbB-3 (Homo sapiens) (P21860 whole entry): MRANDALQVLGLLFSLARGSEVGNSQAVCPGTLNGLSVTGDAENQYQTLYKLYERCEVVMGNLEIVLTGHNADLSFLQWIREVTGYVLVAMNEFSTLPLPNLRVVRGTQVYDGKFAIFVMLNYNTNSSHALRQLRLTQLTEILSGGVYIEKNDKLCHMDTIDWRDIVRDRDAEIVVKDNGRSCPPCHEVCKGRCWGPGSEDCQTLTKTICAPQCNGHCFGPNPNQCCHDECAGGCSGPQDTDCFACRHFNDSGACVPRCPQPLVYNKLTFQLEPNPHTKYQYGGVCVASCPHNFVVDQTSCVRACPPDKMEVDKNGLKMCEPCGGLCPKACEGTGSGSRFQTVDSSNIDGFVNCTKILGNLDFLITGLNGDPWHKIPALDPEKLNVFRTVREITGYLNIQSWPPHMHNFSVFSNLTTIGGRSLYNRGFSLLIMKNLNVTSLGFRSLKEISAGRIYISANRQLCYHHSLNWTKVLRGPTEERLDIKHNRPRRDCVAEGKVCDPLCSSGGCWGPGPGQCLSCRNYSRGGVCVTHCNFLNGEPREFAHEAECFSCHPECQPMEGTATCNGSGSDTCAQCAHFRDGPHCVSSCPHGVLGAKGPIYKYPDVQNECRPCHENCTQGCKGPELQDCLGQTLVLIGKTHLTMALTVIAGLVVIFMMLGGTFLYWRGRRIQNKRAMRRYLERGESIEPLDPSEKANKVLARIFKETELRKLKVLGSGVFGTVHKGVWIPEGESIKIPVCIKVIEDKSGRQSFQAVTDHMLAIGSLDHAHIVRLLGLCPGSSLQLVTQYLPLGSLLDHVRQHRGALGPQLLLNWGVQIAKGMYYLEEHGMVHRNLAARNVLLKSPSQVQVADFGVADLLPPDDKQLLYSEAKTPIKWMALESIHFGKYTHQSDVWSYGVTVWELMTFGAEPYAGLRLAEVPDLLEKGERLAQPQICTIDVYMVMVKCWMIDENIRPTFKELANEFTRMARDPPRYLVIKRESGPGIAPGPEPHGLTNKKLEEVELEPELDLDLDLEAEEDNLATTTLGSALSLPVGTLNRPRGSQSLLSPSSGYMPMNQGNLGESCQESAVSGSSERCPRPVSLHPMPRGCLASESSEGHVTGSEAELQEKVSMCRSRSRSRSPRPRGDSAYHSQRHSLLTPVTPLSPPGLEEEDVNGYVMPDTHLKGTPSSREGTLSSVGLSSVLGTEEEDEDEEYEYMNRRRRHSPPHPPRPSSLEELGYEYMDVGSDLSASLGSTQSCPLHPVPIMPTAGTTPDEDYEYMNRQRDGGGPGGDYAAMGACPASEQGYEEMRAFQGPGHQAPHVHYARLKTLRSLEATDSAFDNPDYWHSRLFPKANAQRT
Chain of Tyrosine-protein kinase Blk (Homo sapiens) (P51451 2-505 limits assumed): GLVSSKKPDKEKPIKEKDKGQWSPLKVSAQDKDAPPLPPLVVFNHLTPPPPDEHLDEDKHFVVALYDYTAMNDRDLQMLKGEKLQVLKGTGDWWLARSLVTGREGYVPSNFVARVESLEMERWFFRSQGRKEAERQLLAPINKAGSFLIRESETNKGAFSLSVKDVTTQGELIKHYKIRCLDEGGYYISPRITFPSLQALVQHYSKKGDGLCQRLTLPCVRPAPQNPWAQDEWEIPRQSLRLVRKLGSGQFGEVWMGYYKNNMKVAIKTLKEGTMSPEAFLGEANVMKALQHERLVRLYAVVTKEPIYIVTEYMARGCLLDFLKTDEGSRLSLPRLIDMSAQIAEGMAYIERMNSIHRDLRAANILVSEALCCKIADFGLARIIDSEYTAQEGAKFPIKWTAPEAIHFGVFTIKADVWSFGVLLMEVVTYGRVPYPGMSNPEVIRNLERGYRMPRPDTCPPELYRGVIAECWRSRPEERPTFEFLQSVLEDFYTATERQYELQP

In the case of `CN1CC[C@H](c2c(O)cc(O)c3c(=O)cc(/C=C/c4c(Cl)cccc4Cl)oc23)[C@H](O)C1`, the half-life at 100 µM [1] is reported as > 30 min, the fraction unbound at 5 h, 3 µM [2] is reported as 0.046 and the Tmax [3] is reported as 32.4 min. The Drug uptake [4] was “Active”, the remaining at 8 h [5] was 100% and the AUC(0-t) [6] was 4.5 µM·h. The GI50 [7] was 7 µM, the solubility thermodynamic at 5 h [8] was 20.3 µg/mL (≈ 43.9 µM) and the GI50 at 48 h [9] was 19 µM. The Ratio [10] was 4, the inhibition [11] was > 98% and the CLint [12] was 12 µL/min/mg. For the same compound, the GI50 [13] was 4 µM, the half-life at 3 µM [14] was 726 min and the Activity [15] was “Non-Toxic”. For the same compound, the inhibition in vivo at 70 mg/kg [16] was 31%, the Activity [17] was “Active” and the GI50 [18] was 7 µM. The IC50 [19] was > 50 µM, the GI50 [20] was 4 µM and the Activity [21] was 33%. For the same compound, the inhibition [22] was > 98%, the GI50 [23] was 8 µM and the hepatocyte CLint at 3 µM [24] was 14.9 µL/min/1e6 cells. For the same compound, the IC50 [25] was > 20 µM, the fraction unbound [26] was 0.017 and the IC50 [27] was 0.00493 µM. For the same compound, the inhibition in vivo at 50 mg/kg [28] was 40 to 52%, the Activity [29] was “Non-Toxic” and the inhibition [30] was 90%. For the same compound, the Cmax [31] was 216 nM, the inhibition [32] was > 98% and the half-life at 100 µM [33] was 25 min.
